The source of these data is PubChem BioAssay AID624466 (The Scripps Research Institute Molecular Screening Center, 2012).

The whole screen tested about 360,000 compounds, of which about 5,400 (1.5%) were called active. The list comes from a sample in which actives are over-represented; it also holds similar structures and randomly drawn compounds. A number with no mark means an inactive call.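 The calls were made as follows: active = inhibition above a per-plate cutoff, the mean inhibition of test compounds on that plate plus 3 SD (cut at about 49% in these data); inactive = the rest.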

The target in the experiment is Trace amine-associated receptor 1 (Homo sapiens) (UniProt Q96RJ0). Put plainly: human TAAR1 antagonists, primary screen, Fluo-8 calcium fluorescence, CHO RD-HGA16 cells (AID 624466).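 Also: 0% = DMSO plus EC80 beta-PEA response and 100% = DMSO alone without agonist.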 As to conditions: CHO RD-HGA16 TAAR1, Fluo-8 calcium fluorescence, antagonist; at 3 µM; hits give high values. The method, boiled down: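 Assay system: CHO-derived RD-HGA16 cells stably expressing human TAAR1 plus Gα16. Timing: 140 s kinetic read after compound, 140 s after agonist. Technique: kinetic Fluo-8 calcium fluorescence measurement. Measure: % inhibition of agonist calcium response.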
Chain of Trace amine-associated receptor 1 (Homo sapiens) (Q96RJ0 whole entry, looked up): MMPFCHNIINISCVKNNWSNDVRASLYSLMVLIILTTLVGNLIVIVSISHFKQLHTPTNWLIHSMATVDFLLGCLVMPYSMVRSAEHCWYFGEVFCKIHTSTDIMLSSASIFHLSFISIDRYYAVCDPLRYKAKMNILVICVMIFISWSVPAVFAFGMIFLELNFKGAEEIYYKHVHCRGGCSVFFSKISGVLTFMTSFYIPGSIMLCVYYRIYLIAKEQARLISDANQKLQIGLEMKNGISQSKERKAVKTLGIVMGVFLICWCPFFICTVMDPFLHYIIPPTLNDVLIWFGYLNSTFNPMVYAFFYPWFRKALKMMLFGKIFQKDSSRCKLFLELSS
One may read the inhibition as the relative decrease from the control value, in per cent. `COc1ccc(CNC(=O)COC(=O)c2c(C)nn(-c3ccccc3)c2C)cc1OC`: the inhibition was -1.94%.

On to `O=C1c2ccccc2C(Nc2ccc3c(c2)OCCO3)N1Cc1ccco1` (centres undefined), for which the inhibition was 60.2% (active).

Take `CCCCNC(=O)C[C@@H]1C[C@@]2(C(=O)OCC)CCC=C2N(Cc2cccc3ccccc23)C1=O`: the inhibition was -3.28%.

Consider `CCOc1ccc(NC(=O)N2CC=C(n3c(=O)[nH]c4ccccc43)CC2)cc1`, for which the inhibition is 62% (active).

Consider `CSc1ncccc1C(=O)N1CCCC(Nc2ccc(F)c(F)c2)C1` (centres undefined), for which the inhibition was 4.84%.

Turning to `CCOc1ccc(NC(=O)N2CCN(CC)CC2)cc1`, the inhibition was 13.8%.

Consider `CC(=O)NC(=S)NNC(=O)c1ccc(Br)cc1`, for which the inhibition is 25.8%.

With `Cc1ccc(-c2nn(-c3ccccc3)cc2C(=O)NCCCN2CCCC2=O)cc1`, the inhibition was -7.1%.

As to `COc1ccc(NC(=O)[C@H](NC(=O)[C@@H]2Cc3ccccc3CN2)c2ccccc2)cc1`, the inhibition is -18%.

For the compound `CCOC(=O)[C@]12CCCC=C1N(CCC1=CCCCC1)C(=O)[C@H](CC(=O)NCCCCc1ccccc1)C2`, the inhibition is -5.96%.

Regarding `O=C(NCCc1c[nH]c2ccccc12)C1CCN(Cc2ccc(Br)cc2)CC1`, the inhibition is 2.79%.

As for `O=CN1CCN(C(=O)c2ccc(Br)o2)CC1`, the inhibition is -11.1%.

Regarding `CSc1ncnc2c1ncn2CCCNCC1CCCCC1`, the inhibition is -17.2%.

`Cc1ccc(CNC(=O)c2cc(-c3ccccc3C)n(CC3CC(c4cccc([N+](=O)[O-])c4)=NO3)n2)cc1` (centres undefined): the inhibition is 7.96%.

`Cc1ccccc1CN1CCC(C(=O)Nc2ccc(Oc3cccnc3)cc2)CC1`: the inhibition was -4.26%.

For the compound `CC(C)N(C)C(=O)CCc1nnc(CCc2c[nH]c3ccccc23)o1`, the inhibition is -0.9%.

Regarding `CC1(C(=O)Nc2cccnc2)Cc2c(-c3ccccc3)ccnc2O1` (centres undefined), the inhibition was -9.98%.

Turning to `CN(C(=O)CN(CCO)CC(=O)N(C)C(C)(C)Cc1ccccc1)C(C)(C)Cc1ccccc1`, the inhibition is 86.5% (active).

On to `O=C(Nc1ccccc1)c1ccc2nsnc2c1`, for which the inhibition is -3.37%.

Turning to `Cc1cc(NCCc2c[nH]c3ccccc23)ccc1Oc1cccnc1`, the inhibition is 21.6%.

Consider `COc1ccccc1C(=O)Nc1ccc(C)c(S(=O)(=O)N2CCCCC2)c1`, for which the inhibition was 35.1%.

Consider `CC(C)(C)c1ccc(S(=O)(=O)NCC2CCN(C(=O)C(=O)c3cc4ccccc4o3)CC2)cc1`, for which the inhibition was 3.67%.

`Cc1ccc(C)c(NS(=O)(=O)c2c(C)[nH]c(C)c2C(=O)N2CCCCC2)c1`: the inhibition was -30.8%.

For the compound `COC(=O)[C@@]12C[C@@H](CC(=O)NCCCCc3ccccc3)C(=O)N(CCc3ccc(OC)c(OC)c3)C1=CCC(C)(C)C2`, the inhibition was 22.4%.

Take `S=C(NCCCc1cnc[nH]1)NCCCN(Cc1ccc(Cl)c(Cl)c1)c1ccc(Br)cn1`: the inhibition was 51.9% (active).

As for `COc1ccc(/C=C/C(=O)Nc2ccc(C34CC5CC(CC(O)(C5)C3)C4)cc2)cc1OC`, the inhibition was 71.5% (active).

As for `CO[C@@H]1CN(C)C(=O)c2cc(NC(=O)Nc3cc(F)ccc3F)ccc2OC[C@H](C)N(C(=O)c2ccccn2)C[C@@H]1C`, the inhibition is -23.9%.

Take `COC(=O)[C@]12C[C@H](CC(=O)NCc3cccc(C(F)(F)F)c3)C(=O)N(Cc3ccc4c(c3)OCO4)C1=C[C@H](COCc1ccccc1)O[C@@H]2C`: the inhibition is -19.1%.

Take `COc1cccc(CNC(=O)[C@H]2CCCN2C(=O)[C@H]2CCCN2C(=O)c2cc(F)cc(F)c2)c1`: the inhibition was 4.19%.

For the compound `Cc1ccccc1NC(=S)NC(=O)Cc1ccc(Cl)cc1`, the inhibition was 91.6% (active).

As to `O=C(CCl)Nc1ccc(Sc2ccc(NC(=O)CCl)cc2)cc1`, the inhibition is 21.9%.

With `CC(C)c1ccc(OCC(O)Cn2cnc3ccccc32)cc1` (centres undefined), the inhibition is -0.64%.

On to `CCCNC(=O)C1(C)CCCN(Cc2c(C)nn(-c3ccccc3)c2C)C1` (centres undefined), for which the inhibition is 5.37%.

With `CCOc1cc(/C=N/NC(=O)c2c(C)nc3ccc(Cl)cn23)ccc1O`, the inhibition is -3.33%.

With `CCOc1ncccc1C(=O)OCC(=O)c1c[nH]c2ccccc12`, the inhibition was 42%.

Regarding `Oc1ccccc1N1CCN(C(=S)NCc2ccccc2)CC1`, the inhibition was 3.27%.

Regarding `CCN=C1SC(CC(=O)Nc2ccc(C)cc2)C(=O)N1CC` (centres undefined), the inhibition was 57.5% (active).

On to `CN(c1ccccc1)S(=O)(=O)c1ccc(NC(=O)COc2ccccc2)cc1`, for which the inhibition was 40.2%.

In the case of `N#Cc1ccc(C(C(=O)NCc2ccccc2)n2c(=O)c(-c3ccco3)nc3ccccc32)cc1` (centres undefined), the inhibition is -2.89%.

Regarding `O=C(Nc1cc(Br)ccc1F)c1nc[nH]c1C(=O)NCc1ccccc1`, the inhibition was -18.3%.

As for `COc1ccccc1OCCNC(=O)C(CCSC)NC(=O)COc1ccccc1` (centres undefined), the inhibition was -26.3%.

With `CCCCCCCCNS(=O)(=O)CCNC1CCCCC1`, the inhibition was -6.98%.

`CCCCNC(=O)Nc1c(C)cc(SC#N)cc1C`: the inhibition was 7.39%.

Turning to `CCC(C(=O)NC(C)(C)C)n1c(-c2ccccc2)nc2ccccc21` (centres undefined), the inhibition was -9.33%.

`O=C(Nc1ccc(S(=O)(=O)N2CCCCCC2)cc1)c1c(F)cccc1F`: the inhibition was -11.6%.

On to `COc1cc(OC)c2c(c1)OC(=O)CC2c1cc(OC)c(OC)c(OC)c1` (centres undefined), for which the inhibition was -6.82%.

On to `COc1ccc(/C=C/C(=O)OCC(=O)NC2CCCCCC2)cc1OC`, for which the inhibition is -27.2%.

As for `COc1ccc(CCNC(=O)c2ccccc2-c2ccccc2C(=O)O)cc1OC`, the inhibition was -6.06%.

For `Cc1ccc(-c2c(N)nc3ncccn23)cc1`, the inhibition was -8.72%.

Consider `O=C(NNS(=O)(=O)c1ccc(F)cc1)C1CCCCC1`, for which the inhibition was -20.9%.

`COc1ccc(C(C(=O)Nc2c(C)cccc2C)N2CCN(c3ccc(C)cc3)CC2)cc1` (centres undefined): the inhibition is -16.4%.

Consider `Nc1c(NCCc2ccccc2)c2ccccc2oc1=O`, for which the inhibition is 66.7% (active).

In the case of `O=C(Cc1ccccc1)Nc1c(Cl)ccc2nsnc12`, the inhibition is 3.32%.

As to `COC(=O)[C@]1(C)N[C@H](c2ccc(-c3ccc(Cl)c(Cl)c3)cc2)[C@@H]2C(=O)N(C)C(=O)[C@@H]21`, the inhibition is 20.9%.

Turning to `Cc1cccc(NC(=O)c2ccc(COc3ccccc3[N+](=O)[O-])o2)n1`, the inhibition was 51.5% (active).

Consider `Cn1nnc(NC(=S)NC(=O)c2ccccc2)n1`, for which the inhibition was -35%.

Regarding `CN(C)CCCn1c(SCCN2C(=O)c3ccccc3C2=O)nc2ccccc2c1=O`, the inhibition is -1.92%.

Consider `CCN(CC)c1ccc(/C=N/NC(=O)c2cnccn2)c(O)c1`, for which the inhibition is 48.9% (active).

Take `COC(=O)C1=C(C(=O)OC)C2C=C(C(C)C)C1C(=O)C2(C)O` (centres undefined): the inhibition is -37.3%.

For `COc1ccc(NC(=O)N(C)C[C@@H]2OCCCC[C@@H](C)Oc3ccc(NC(=O)NC4CCCCC4)cc3C(=O)N([C@H](C)CO)C[C@@H]2C)cc1`, the inhibition is 2.84%.

For `Cn1cccc1C(=O)OCC(=O)c1ccc(Br)s1`, the inhibition was -0.72%.

As to `Cc1cc(C)c(S(=O)(=O)NN=C2c3ccccc3[C@H]3Cc4csc[n+]4[C@@H]23)c(C)c1`, the inhibition was 6.84%.

Turning to `COc1ccc(-n2nc(C(=O)NCC(=O)N3CCC(C(N)=O)CC3)c3ccccc3c2=O)cc1OC`, the inhibition is 1.2%.

Take `CC(=O)c1c(C)[nH]c(C(=O)COC(=O)c2cccc(S(=O)(=O)N(C)c3ccccc3)c2)c1C`: the inhibition is 81.8% (active).

For the compound `COC(=O)C1=C(C)N(Cc2ccccc2C(F)(F)F)C(=NCc2ccc(C(F)(F)F)cc2)NC1c1ccc(F)cc1` (centres undefined), the inhibition is -31.9%.

As for `Cc1ccc2cc(C)c(N3CCC(C)CC3)nc2c1`, the inhibition was -22.1%.

Regarding `COc1cccc(C=CC(=O)C=CC=Cc2ccccc2)c1`, the inhibition was -24.3%.

As for `O=C(N/N=C/c1ccc(OC(=O)c2ccccc2Cl)cc1)c1ccc(O)cc1`, the inhibition was 68.9% (active).

As for `c1ccc(C2CNCc3c2ccc2ccccc32)cc1` (centres undefined), the inhibition is 81.3% (active).

Turning to `Cc1ccc2nc(COc3ccc(N(C)S(=O)(=O)c4ccccc4)cc3)cc(=O)n2c1`, the inhibition was 36%.

As for `CC1(C(=O)NCc2ccccc2)CN(S(C)(=O)=O)CC(=O)N1CC(F)(F)F` (centres undefined), the inhibition was -8.96%.

As to `c1ccc(CSc2ncnc3c2sc2nc(N4CCOCC4)c4c(c23)CCCC4)cc1`, the inhibition is -16.6%.

For `Nc1[nH]c(C(=O)c2ccc(Br)cc2)c(-c2ccc3c(c2)OCO3)c1C(=O)NCCc1c[nH]c2ccccc12`, the inhibition was -6.65%.

With `COc1ccc(OC)c(CNC(=O)Cn2nc(C)c3c(C)n(-c4ccc(C)cc4)nc3c2=O)c1`, the inhibition is -15.7%.

Turning to `Cc1ccccc1NC(=O)Cc1nc(COC(=O)CNC(=O)c2ccc(Cl)cc2Cl)cs1`, the inhibition is -26.5%.

Consider `Cc1ccc(/C=N/NC(=O)C2=NNC(c3ccccc3)(c3ccccc3)C2)c(O)c1`, for which the inhibition is 0.27%.

On to `CN[C@H]1C[C@H]2c3cc(Oc4ccccc4C)ccc3CCN2C(=O)[C@H]1[C@H](C)O`, for which the inhibition is 0.22%.

With `NS(=O)(=O)c1ccc(CCNC(=O)c2ccc(Cl)c(S(=O)(=O)N3CCCCCC3)c2)cc1`, the inhibition is 48.9% (active).

Take `COC(=O)c1sc(-c2ccc(C(C)(C)C)cc2)cc1NC(=O)/C=C/C(=O)O`: the inhibition was 69.3% (active).

For `Cc1nc(N2CCN(c3ccccn3)CC2)c2c(C)c(C(=O)Nc3ccc(F)cc3)sc2n1`, the inhibition is 58% (active).

As for `CC[C@@H]1CCCCc2ccccc2[C@@H](C(=O)C[C@H](O)CC(C)=O)OC1=O`, the inhibition is 13.4%.

With `C[C@@H]1CC2=C(C(=O)OC(C)(C)O2)[C@@H](C2CC2)O1`, the inhibition was -2.56%.

Regarding `CC(C)Nc1ncnc2c1nnn2Cc1ccccc1`, the inhibition is -8.98%.

Take `O=C(NCc1cccnc1)c1ccc2nc([C@@H]3O[C@H](CO)[C@H](O)[C@H](O)[C@H]3O)[nH]c2c1`: the inhibition was 1.36%.
